Published values from different studies.
Target: Ephrin type-B receptor 3 (EPHB3, Homo sapiens, UniProt P54753)
One construct used (P54753 34-998): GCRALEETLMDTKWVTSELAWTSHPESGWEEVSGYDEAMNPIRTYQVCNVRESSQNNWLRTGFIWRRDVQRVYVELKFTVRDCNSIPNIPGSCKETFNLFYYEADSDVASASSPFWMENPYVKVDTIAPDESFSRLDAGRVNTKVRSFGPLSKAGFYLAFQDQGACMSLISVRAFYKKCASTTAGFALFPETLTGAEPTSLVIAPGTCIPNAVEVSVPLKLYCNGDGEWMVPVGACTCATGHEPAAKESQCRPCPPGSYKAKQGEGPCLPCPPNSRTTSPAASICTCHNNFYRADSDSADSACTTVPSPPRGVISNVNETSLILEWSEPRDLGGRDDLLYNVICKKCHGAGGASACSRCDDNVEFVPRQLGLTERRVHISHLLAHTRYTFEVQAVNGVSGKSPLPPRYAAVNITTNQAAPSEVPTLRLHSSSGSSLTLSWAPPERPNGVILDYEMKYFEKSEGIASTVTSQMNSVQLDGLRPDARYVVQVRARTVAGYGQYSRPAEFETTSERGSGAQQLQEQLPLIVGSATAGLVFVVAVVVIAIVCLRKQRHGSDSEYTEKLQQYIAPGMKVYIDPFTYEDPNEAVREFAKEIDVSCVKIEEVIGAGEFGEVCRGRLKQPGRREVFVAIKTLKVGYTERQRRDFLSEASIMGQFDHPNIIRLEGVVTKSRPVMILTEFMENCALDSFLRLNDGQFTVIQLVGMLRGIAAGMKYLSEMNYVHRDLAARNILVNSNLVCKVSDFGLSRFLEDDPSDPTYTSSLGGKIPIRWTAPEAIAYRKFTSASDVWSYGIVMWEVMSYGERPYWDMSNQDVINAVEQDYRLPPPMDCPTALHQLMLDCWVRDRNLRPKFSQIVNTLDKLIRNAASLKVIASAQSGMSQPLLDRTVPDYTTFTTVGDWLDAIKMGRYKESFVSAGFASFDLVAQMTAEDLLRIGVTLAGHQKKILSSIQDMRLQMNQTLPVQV

Compound | read-out | technique | tested at | remaining binding
O=C(c1ccc(Nc2nccc(-c3cc4ccccc4s3)n2)cc1)N1CCC(N2CCCC2)CC1 | binding | competition with immobilised ligand | 1 µM | 100%
COc1cnc(Nc2cccc(S(N)(=O)=O)c2)nc1N1CCN(c2ccccc2)C(=O)C1 | binding | competition with immobilised ligand | 1 µM | 100%
CCS(=O)(=O)c1cc2cc(C[C@@](O)(CC(C)(C)c3ccc(F)cc3C(N)=O)C(F)(F)F)[nH]c2cn1 | cell-free assay | competition with immobilised ligand | 1 µM | 92%
C[C@H]1CCN(c2nccc(-c3cnn4ncccc34)n2)C1 | binding | – | 1 µM | 100%
c1cncc(-c2cccc(Nc3nccc(NC4CCCCC4)n3)c2)c1 | binding | competition with immobilised ligand | 10 µM | 89%
CN(C)c1ncc(F)c(-c2cnn3ncccc23)n1 | binding | – | 1 µM | 76%
C[C@@H](c1ccc(-n2cnc3c(N)ncnc32)cc1)N1CCc2nn(C)c(Cc3ccccc3)c2C1=O | binding | competition with immobilised ligand | 0.1 µM | 90%
O=C(NCCCN1CCOCC1)c1ccc(Nc2nccc(-c3cc4ccccc4s3)n2)cc1 | binding | competition with immobilised ligand | 1 µM | 93%
CN(C)c1nccc(-c2cnc3ncccn23)n1 | binding | – | 1 µM | 91%
O=C(Nc1c[nH]nc1C(=O)NC1CCNCC1)c1cc(F)cc(F)c1 | binding | competition with immobilised ligand | 1 µM | 100%
O=C(NCCCC1CCCCC1)c1ccc(CNC(=O)c2cnn(-c3ccccc3)c2C(F)(F)F)cc1 | cell-free assay | competition with immobilised ligand | 0.1 µM | 79%
CCN1CCN(Cc2ccc(C(=O)Nc3ccc(C)c(Oc4ccc5c(c4)CC(=O)N5)c3)cc2C(F)(F)F)CC1 | binding | competition with immobilised ligand | 1 µM | 100%
Cc1c(C(=O)O)cc(-c2ccc(C3CCNCC3)cc2)c2ccc(-c3ccc(C(F)(F)F)cc3)cc12 | cell-free assay | competition with immobilised ligand | 1 µM | 100%
COc1ncc2cc3ccccc3nc2c1C#N | cell-free assay | competition with immobilised ligand | 5 µM | 1.4%
CN(C)c1nccc(-c2cnn3ncccc23)n1 | binding | – | 1 µM | 88%
O=S(=O)(NC1CCC(c2cc(F)ccc2F)(S(=O)(=O)c2ccc(Cl)cc2)CC1)C(F)(F)F (centres unmarked) | cell-free assay | competition with immobilised ligand | 1 µM | 100%
CC1CCCN1c1nccc(-c2cnn3ncccc23)n1 (centres unmarked) | binding | – | 1 µM | 89%
COc1ccc2c(c1)O[C@H](c1ccc(OC)c(OC)c1)C[C@@H]2NC(=O)C1(c2ccc3c(c2)OC(F)(F)O3)CC1 | cell-free assay | competition with immobilised ligand | 1 µM | 91%
N[C@@H]1CCN(c2nccc(-c3cnn4ncccc34)n2)C1 | binding | – | 1 µM | 100%
COCCOc1nc(-c2ccc(Cl)nc2)nc2c1CN(C(=O)c1ncn3ccccc13)CC2 | cell-free assay | competition with immobilised ligand | 0.1 µM | 100%
